ChEMBL document CHEMBL1130101, “A virtual screening approach applied to the search for trypanothione reductase inhibitors” (J Med Chem, 1997)

Key:
[1] = target: Trypanothione reductase (Trypanosoma cruzi) (UniProt P28593); assay: Percent Inhibition of trypanothione reductase activity at 57 uM concentration
Outline: (§1)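 TR-catalysed reduction of trypanothione disulfide; the reaction rate was measured without inhibitor (r0) and with inhibitor (rinh). Percent inhibition = (r0 − rinh)/r0 × 100. Measured percentages carry an error of about 10%.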

[2] = target: Trypanothione reductase (Trypanosoma cruzi) (UniProt P28593); assay: Percent Inhibition of trypanothione reductase activity at 28.5 uM concentration; outline: as §1
[3] = target: Trypanothione reductase (Trypanosoma cruzi) (UniProt P28593); assay: Percent Inhibition of trypanothione reductase activity at 5.7 uM concentration; outline: as §1
[4] = target: Trypanothione reductase (Trypanosoma cruzi) (UniProt P28593); assay: Natural log of the value in (uM) of inhibition constant was tested against Trypanothione Reductase

Trypanothione reductase (Trypanosoma cruzi), sequence (P28593 whole entry, looked up): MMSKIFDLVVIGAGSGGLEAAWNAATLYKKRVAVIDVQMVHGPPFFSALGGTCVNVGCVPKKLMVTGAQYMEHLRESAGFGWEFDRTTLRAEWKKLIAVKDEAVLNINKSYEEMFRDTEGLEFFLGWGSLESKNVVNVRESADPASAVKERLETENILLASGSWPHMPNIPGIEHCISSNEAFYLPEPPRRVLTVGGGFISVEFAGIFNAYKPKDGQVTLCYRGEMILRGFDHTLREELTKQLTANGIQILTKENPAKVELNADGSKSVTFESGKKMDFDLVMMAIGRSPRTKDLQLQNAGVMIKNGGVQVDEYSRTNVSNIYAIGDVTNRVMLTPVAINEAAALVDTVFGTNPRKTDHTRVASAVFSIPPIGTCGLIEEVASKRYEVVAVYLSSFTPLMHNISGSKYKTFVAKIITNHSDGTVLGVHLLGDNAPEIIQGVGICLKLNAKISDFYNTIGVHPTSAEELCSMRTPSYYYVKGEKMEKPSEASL

Structure (SMILES) | inhibition [1] [%] | inhibition [2] [%] | inhibition [3] [%] | Natural log of inhibition constant (Ki in uM) [4]
C[C@@H]1CN(CCCn2c3ccccc3c3ccccc32)C[C@H](C)N1 | 23 | 15 | 10 | –
CN1CCN(CCCNc2cc(Cl)ccc2Sc2cc(Cl)ccc2Cl)CC1 | – | – | – | 3.4
CNCCC=C1c2ccccc2CCc2ccccc21 | 25 | 0 | 0 | –
CCN(CC)CCCNc1cc(Cl)ccc1Sc1ccccc1 | – | – | – | 3.74
NCCCCNCCCNC(=O)CCc1ccc(O)c(O)c1 | – | – | – | 4.68
Clc1ccc(Sc2ccccc2)c(NCCN2CCCC2)c1 | – | – | – | 4.34
CN1CCN(CCCNc2cc(Cl)ccc2Sc2ccccc2)CC1 | – | – | – | 3.3
CN1CCN(CCCNc2cc(Cl)ccc2Sc2ccc(Cl)cc2)CC1 | – | – | – | 4.04
Cc1ccc(Sc2ccccc2NCCCN2CCN(C)CC2)cc1 | – | – | – | 4.17
NCc1ccccc1Sc1ccccc1CO | 31 | 0 | 0 | –
CN(C)CCCC(CN)(c1ccccc1)c1ccccc1 | 36 | 9 | 0 | –
CCN(CC)CCNc1cc(Cl)ccc1Sc1ccccc1 | – | – | – | 6.21
CN(C)c1ccc(C(c2ccc(N(C)C)cc2)c2ccc(N(C)C)cc2)cc1 | – | – | – | 1.6
CC(=O)c1ccc(Sc2ccc(Cl)cc2NCCCN2CCN(C)CC2)cc1 | – | – | – | 2.94
Cc1cccc(C)c1OCC(O)CN1CCNCC1 (stereo not drawn) | 7 | 0 | 0 | –
Fc1ccc(C(CCCN2CCNCC2)c2ccc(F)cc2)cc1 | 18 | 9 | 0 | –
CN1CCN(CCNc2cc(Cl)ccc2Sc2ccccc2)CC1 | – | – | – | 3.68
O=C(/C=C/c1ccc(O)c(O)c1)NCCCNCCCCNCCCNC(=O)/C=C/c1ccc(O)c(O)c1 | – | – | – | 2.77
Clc1ccc(Sc2ccc(Cl)cc2NCCCN2CCCC2)cc1 | – | – | – | 4.06
N#Cc1ccc(C2NCCc3c2[nH]c2ccccc32)cc1 (stereo not drawn) | 0 | 0 | 0 | –
COc1ccc(CCC(=O)NCCCNCCCCN)cc1 | – | – | – | 5.82
c1ccc(Sc2ccccc2NCCCN2CCCC2)cc1 | – | – | – | 4.73
NCCc1ccc(Oc2ccccc2)cc1 | 0 | 0 | 0 | –
NCCN(CCN)CCCNc1cc(Cl)ccc1Sc1ccccc1 | – | – | – | 1.5
COc1ccc(/C=C/C(=O)NCCCNCCCCN)cc1 | – | – | – | 5.6
CN1CCN(CCNc2cc(Cl)ccc2Sc2ccc(Cl)cc2)CC1 | – | – | – | 3.85

Structure (SMILES) | inhibition [1] [%] | inhibition [2] [%] | inhibition [3] [%] | Natural log of inhibition constant (Ki in uM) [4]
Clc1ccc(Sc2ccccc2)c(NCCCN2CCCCC2)c1 | – | – | – | 3.95
CCC(C)(C)c1ccc(OCCCCN)c(C(C)(C)CC)c1 | 0 | 0 | 0 | –
CN(C)CCNc1cc(Cl)ccc1Sc1ccccc1 | – | – | – | 4.38
CN1CCN(CCCNc2cc(Cl)ccc2Sc2ccc(F)cc2)CC1 | – | – | – | 4.74
COc1ccc(/C=C/C(=O)N2CCCN(CCCCN)C2)cc1 | – | – | – | 5.01
NCCCNCCCNC1=C(c2c[nH]c3ccccc23)C(=O)NC1=O | – | – | – | 0.91
Clc1ccc(Sc2ccccc2)c(NCCN2CCCCC2)c1 | – | – | – | 6.55
O=C(CCc1ccc(O)c(O)c1)NCCCCNCCCNC(=O)CCc1ccc(O)c(O)c1 | – | – | – | 2.01
CN(C)CCNc1ccccc1Sc1ccc(Cl)cc1 | – | – | – | 4.38
Clc1ccc(Sc2ccc(Cl)cc2NCCN2CCCCC2)cc1 | – | – | – | 6.9
Clc1ccc(Sc2ccc(Cl)cc2NCCCN2CCCCC2)cc1 | – | – | – | 4.09
CN(C)CCNc1cc(Cl)ccc1Sc1ccc(Cl)cc1 | – | – | – | 3.91
COc1cc(CC2NCCc3c2[nH]c2ccccc32)ccc1O (stereo not drawn) | 27 | 13 | 0 | –
NCCNCCCNc1cc(Cl)ccc1Sc1ccccc1 | – | – | – | 3
Cc1ccc(Sc2ccc(Cl)cc2NCCCN2CCN(C)CC2)cc1 | – | – | – | 3.33
CN1CCN(CCCCNc2ccccc2Sc2cccc(NCCCCCNc3cccc(Sc4ccccc4NCCCCN4CCN(C)CC4)c3)c2)CC1 | – | – | – | 1
Clc1ccc(Sc2ccccc2NCCN2CCCC2)cc1 | – | – | – | 5.08
Clc1ccc(Sc2ccccc2)c(NCCCN2CCCC2)c1 | – | – | – | 3.78
Cc1ccc(Sc2ccc(C)cc2NCCCN2CCN(C)CC2)cc1 | – | – | – | 4.38
Clc1ccc(C(c2ccccc2)N2CCNCC2)cc1 (stereo not drawn) | 40 | 30 | 0 | –
NCCC1CCN(Cc2ccccc2)CC1 | 0 | 0 | 0 | –
Cc1ccc(Sc2ccc(F)cc2)c(NCCCN2CCN(C)CC2)c1 | – | – | – | 5.35
CN1CCN(CCNc2ccccc2Sc2ccc(Cl)cc2)CC1 | – | – | – | 4.38
Cc1cc(-c2ccccc2)nnc1NCCN1CCOCC1 | 12 | 16 | 18 | –
COc1ccc(/C=C/C(=O)NCCCCN2CCCN(C(=O)/C=C/c3ccc(OC)cc3)C2)cc1 | – | – | – | 5.01
NCCCNCCCCNCCCNC(=O)CCc1ccc(O)c(O)c1 | – | – | – | 4.44
